From ChEMBL document CHEMBL3745658, “An Orally Bioavailable, Indole-3-glyoxylamide Based Series of Tubulin Polymerization Inhibitors Showing Tumor Growth Inhibition in a Mouse Xenograft Model of Head and Neck Cancer” (J Med Chem, 2015)
In brackets after ≈: the same amount, converted by molar mass. Activity calls are given as the source filed them. The calls are words filed in the database; no cut-off is given here.

Assays:
[1] = tested on: FaDu; assay: Cytotoxicity against human FADU cells assessed as reduction in cell viability after 72 hrs by MTT assay; format: functional; conditions: read-out: LC50 (the source's name)
[2] = molecular target: T1, Tubulin (Sus scrofa) (UniProt P02554+P02550); assay: Displacement of [3H]-vinblastine from biotinylated porcine tubulin after 15 mins by competitive binding assay; format: protein assay
Method in brief: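 Biotinylated porcine tubulin, 0.2 μM [3H]-vinblastine, SPA beads and test compound combined together in G-PEM with 1 mM GTP, 3% DMSO, duplicate wells, 15 min at rt before counting. Nonspecific binding taken with 1000-fold unlabeled excess. IC50 from seven-point semilog curves, four-parameter fit.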

[3] = Solubility in 2% DMSO containing 50 mM potassium phosphate buffer solution pH 7.4 at 10 uM by dynamic light scattering method; conditions: pH 7.4, 10 µM
[4] = Metabolic stability in CD-1 mouse liver microsomes assessed as half life at 1 uM preincubated for 5 mins before addition of NADPH by LC-MS/MS method; format: ADME
[5] = molecular target: T1, Tubulin (Sus scrofa); assay: Displacement of [3H]-paclitaxel from biotinylated porcine tubulin after 25 mins by competitive binding assay; format: protein assay
Method in brief: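 Biotinylated porcine tubulin precoupled to SPA beads for 30 min at 4 °C, then 0.05 μM [3H]-paclitaxel and test compound added in G-PEM with 1 mM GTP, 3% DMSO, duplicate wells, 25 min at rt. Nonspecific binding taken with 1000-fold unlabeled excess. IC50 from seven-point semilog curves, four-parameter fit.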

[6] = Solubility in 2% DMSO containing 50 mM potassium phosphate buffer solution at pH 7.4 by dynamic light scattering method; conditions: 50 mM potassium phosphate buffer with 2% DMSO
[7] = Efflux ratio of apparent permeability from basolateral to apical side over apical to basolateral side in human Caco2 cells; conditions: Caco-2
[8] = Apparent permeability from apical to basolateral side in human Caco2 cells at 10 uM at pH 7.4 after 60 mins by mass spectrometry; conditions: Caco-2, pH 7.4
[9] = tested on: MES-SA/Dx5; assay: Cytotoxicity against multidrug resistant human MES-SA/Dx5 cells assessed as reduction in cell viability after 72 hrs by MTT assay; format: functional, cell-based
Method in brief: (§1)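 Cells plated at an appropriate density and left 24 h to attach, then dosed in triplicate with compound diluted from 10 mM DMSO stocks into full growth medium (added at 2× final concentration). After 72 h, cells PBS-washed and given MTT (0.5 mg/mL in PBS) for 45−60 min. Formazan dissolved in 0.1 M HCl/2-propanol, A570 read (650 nm reference). Viability normalised to DMSO control; LC50 by nonlinear regression.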

[10] = tested on: SCC-4; assay: Cytotoxicity against human SCC4 cells assessed as reduction in cell viability after 72 hrs by MTT assay; format: functional, cell-based; method in brief: as §1
[11] = molecular target: T2, Tubulin (Sus scrofa, UniProt P02554+P02550); assay: Inhibition of porcine brain tubulin polymerization assessed as reduction in GTP-induced microtubule assembly after 60 mins by OD340 method
[12] = tested on: MES-SA; assay: Cytotoxicity against human MES-SA cells assessed as reduction in cell viability after 72 hrs by MTT assay; format: functional, cell-based; method in brief: as §1
[13] = tested on: SK-MEL-28; assay: Cytotoxicity against human SK-MEL-28 cells assessed as reduction in cell viability after 72 hrs by MTT assay; format: functional, cell-based; method in brief: as §1
[14] = molecular target: T2, Tubulin; assay: (§2) Displacement of [3H]-colchicine from biotinylated porcine tubulin after 2 hrs by competitive binding assay; format: protein assay
Method in brief: (§3)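 Biotinylated porcine tubulin (750 ng/well) with 0.1 μM [3H]-colchicine and test compound in G-PEM with 1 mM GTP, 3% DMSO, duplicate wells, 2 h at 37 °C. Streptavidin SPA beads then added for 45 min at 37 °C. Nonspecific binding taken with 1000-fold unlabeled excess. IC50 from seven-point semilog curves, four-parameter fit.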

[15] = tested on: SH-SY5Y; assay: Cytotoxicity against human SH-SY5Y cells assessed as reduction in cell viability after 72 hrs by MTT assay; format: functional, cell-based; method in brief: as §1
[16] = molecular target: T1, Tubulin (Sus scrofa); assay: as §2; format: protein assay; method in brief: as §3

Row | Structure (SMILES) | CC50 [1] [nM] | other results
1 | COc1ccc(NC(=O)C(=O)c2cn(C(C)C)c3ccccc23)nn1 | 2270 | –
2 | COc1ccc2c(C(=O)C(=O)Nc3ccc(OC)nc3)cn(C(C)C)c2c1 | > 10000 | –
3 | COCCn1cc(C(=O)C(=O)Nc2ccncc2)c2ccccc21 | > 10000 | –
4 | COCCn1cc(C(=O)C(=O)Nc2ccc(OC(C)(C)C)nc2)c2ccccc21 | 858 | –
5 | CCn1cc(C(=O)C(=O)Nc2ccnc(OC)c2)c2ccccc21 | 4180 | –
6 | COc1ccc(NC(=O)C(=O)c2cc(C(C)C)n3ccccc23)cn1 | 160 | Activity [2]: inactive; solubility [3]: soluble; half-life at 1 µM [4]: < 5 min; Activity [5]: inactive; solubility kinetic [6]: 10 µM (≈ 3.37 µg/mL)
7 | COCCc1cc(C(=O)C(=O)Nc2ccc(OC(F)(F)F)cc2)c2ccccn12 | 758 | –
8 | COc1ccc(NC(=O)C(=O)c2cn(CCC(=O)O)c3ccccc23)cn1 | > 10000 | solubility kinetic [6]: > 200 µM
9 | CC(C)Oc1ccc(NC(=O)C(=O)c2cn(C(C)C)c3ccccc23)cn1 | 408 | half-life at 1 µM [4]: 66 min
10 | COCCn1cc(C(=O)C(=O)Nc2ccnc(OC)c2)c2ccccc21 | 235 | –
11 | COc1ccc(NC(=O)C(=O)c2cn(C(C)C)c3cc(Cl)ccc23)cn1 | 1770 | –
12 | CCC(C)n1cc(C(=O)C(=O)Nc2ccc(OC)nc2)c2ccccc21 (stereo not drawn) | 68 | –
13 | COCCn1cc(C(=O)C(=O)Nc2ccc(OC)cc2)c2ccccc21 | 59 | –
14 | COc1ccc(NC(=O)C(=O)c2cn(C(C)C)c3cccc(OC)c23)cn1 | 7780 | –
15 | CCn1cc(C(=O)C(=O)Nc2ccc(OC)nc2)c2ccccc21 | 219 | Activity [2]: Active; solubility [3]: soluble; Activity [5]: inactive; solubility kinetic [6]: 10 µM (≈ 3.23 µg/mL)
16 | CC(C)n1cc(C(=O)C(=O)Nc2ccncc2)c2ccccc21 | > 10000 | –
17 | COc1ccc(NC(=O)C(=O)c2cn(C(C)C)c3c(Cl)cccc23)cn1 | 10200 | –
18 | COc1ncc(NC(=O)C(=O)c2cn(C(C)C)c3ccccc23)cn1 | 171 | efflux ratio [7]: 1; half-life at 1 µM [4]: 5 min; Papp A→B at 1 h, 10 µM [8]: 39.8 ×10⁻⁶ cm/s
19 | COc1cc(NC(=O)C(=O)c2cn(C(C)C)c3ccccc23)ccn1 | 1750 | –
20 | COCCc1cc(C(=O)C(=O)Nc2ccc(OC)nc2)c2ccccn12 | 36 | half-life at 1 µM [4]: 6 min
21 | CC[C@]1(O)C[C@@H]2CN(CCc3c([nH]c4ccccc34)[C@@](C(=O)OC)(c3cc4c(cc3OC)N(C)[C@H]3[C@@](O)(C(=O)OC)[C@H](OC(C)=O)[C@]5(CC)C=CCN6CC[C@]43[C@@H]65)C2)C1 | – | Activity [9]: inactive

Row | Structure (SMILES) | CC50 [1] [nM] | other results
22 | CC(=O)O[C@H]1C(=O)[C@@]2(C)[C@H]([C@H](OC(=O)c3ccccc3)[C@]3(O)C[C@H](OC(=O)[C@H](O)[C@@H](NC(=O)c4ccccc4)c4ccccc4)C(C)=C1C3(C)C)[C@]1(OC(C)=O)CO[C@@H]1C[C@@H]2O | – | Activity [9]: inactive
23 | COC(=O)CCn1cc(C(=O)C(=O)Nc2ccc(OC)nc2)c2ccccc21 | 168 | –
24 | COc1ccc(NC(=O)C(=O)c2cn(C(C)C)c3ccccc23)cc1OC | > 10000 | –
25 | COc1nsc(NC(=O)C(=O)c2cn(C(C)C)c3ccccc23)n1 | 10400 | –
26 | CCOC(=O)COc1ccc(NC(=O)C(=O)c2cn(CCOC)c3ccccc23)cn1 | > 10000 | –
27 | COc1nc(NC(=O)C(=O)c2cn(C(C)C)c3ccccc23)ns1 | > 10000 | –
28 | COCC(C)(C)n1cc(C(=O)C(=O)Nc2ccc(OC)nc2)c2ccccc21 | 137 | Activity [10]: Active; IC50 [11]: 7800 nM; Activity [2]: Active; solubility [3]: soluble; half-life at 1 µM [4]: 16 min; Activity [12]: Active; Activity [9]: Active; Activity [5]: inactive; Activity [13]: Active; IC50 [14]: 2500 nM; solubility kinetic [6]: 10 µM (≈ 3.81 µg/mL); Activity [15]: Active
29 | COc1cc([C@@H]2c3cc4c(cc3[C@H](O)[C@H]3COC(=O)[C@H]23)OCO4)cc(OC)c1OC | – | Activity [16]: Active
30 | COc1ccc(NC(=O)C(=O)c2cn(C(C)C)c3ncccc23)cn1 | 126 | Activity [2]: inactive; Activity [5]: inactive
31 | COCCn1cc(C(=O)C(=O)Nc2ccc(OC)nc2)c2cc(OC)ccc21 | > 10000 | –
32 | COCCn1cc(C(=O)C(=O)Nc2ccc(OC)nc2)c2cc(Cl)ccc21 | > 10000 | –
33 | CCOc1ccc(NC(=O)C(=O)c2cn(C(C)C)c3ccccc23)cn1 | 175 | –
34 | CC(C)n1cc(C(=O)C(=O)Nc2ccc(C(F)(F)F)nc2)c2ccccc21 | > 10000 | –
35 | COc1ccc(NC(=O)C(=O)c2cn(C(C)(C)COCC(=O)O)c3ccccc23)cn1 | > 10000 | solubility kinetic [6]: > 200 µM
36 | COc1ccc(NC(=O)C(=O)c2cn(CCOC(C)C)c3ccccc23)cn1 | 211 | half-life at 1 µM [4]: 23 min
37 | COCCn1cc(C(=O)C(=O)Nc2ccc(C(F)(F)F)nc2)c2ccccc21 | > 10000 | –
38 | CCCCn1cc(C(=O)C(=O)Nc2ccc(OC)nc2)c2ccccc21 | 18 | –
39 | CCc1cc(C(=O)C(=O)Nc2ccc(OC)nc2)c2ccccn12 | 110 | –
40 | COc1ccc(NC(=O)C(=O)c2cn(C(C)C)c3ccncc23)cn1 | > 10000 | –
41 | COCCn1cc(C(=O)C(=O)Nc2ccc(OCC(=O)O)nc2)c2ccccc21 | > 10000 | solubility kinetic [6]: > 200 µM
42 | CCn1cc(C(=O)C(=O)Nc2ccncc2)c2ccccc21 | > 10000 | –

Row | Structure (SMILES) | CC50 [1] [nM] | other results
43 | COc1cc2c(c(OC)c1OC)-c1ccc(OC)c(=O)cc1[C@@H](NC(C)=O)CC2 | – | Activity [9]: inactive
44 | COc1ccc(NC(=O)C(=O)c2cn(C(C)C)c3ccccc23)cc1 | 181 | –
45 | COc1ccc(NC(=O)C(=O)c2cn(CC3CCO3)c3ccccc23)cn1 (stereo not drawn) | 686 | –
46 | COc1ccc(NC(=O)C(=O)c2cn(C(C)C)c3c(OC)cccc23)cn1 | > 10000 | –
47 | COc1ccc(NC(=O)C(=O)c2cn(C(C)C)c3cccc(Cl)c23)cn1 | 2130 | –
48 | COc1ccc(NC(=O)C(=O)c2cn(C3CCCC3)c3ccccc23)cn1 | 370 | –
49 | CC(C)n1cc(C(=O)C(=O)Nc2cccnc2)c2ccccc21 | > 10000 | –
50 | CC(C)n1cc(C(=O)C(=O)Nc2ccc(OC(F)(F)F)cc2)c2ccccc21 | 8930 | –
51 | COCCn1cc(C(=O)C(=O)Nc2ccc(OC(F)(F)F)cc2)c2ccccc21 | 487 | Activity [2]: Active; Activity [5]: inactive
52 | COc1ccc(NC(=O)C(=O)c2cn(CC(C)C)c3ccccc23)cn1 | 317 | –
53 | COc1ccc(NC(=O)C(=O)c2cn(C(C)C)c3ccc(Cl)cc23)cn1 | > 10000 | –
54 | COc1ccc(NC(=O)C(=O)c2cn(C(C)C)c3ccc(Cl)cc23)cc1 | > 10000 | –
55 | COc1ccc(NC(=O)C(=O)c2cn(C(C)C)c3cccnc23)cn1 | > 10000 | –
56 | COc1ccc2c(c1)c(C(=O)C(=O)Nc1ccc(OC)nc1)cn2C(C)C | > 10000 | –
57 | COc1ccc(NC(=O)C(=O)c2cn(C(C)C)c3cnccc23)cn1 | > 10000 | –
58 | CC(=O)O[C@@]12CO[C@@H]1C[C@H](O)[C@@]1(C)C(=O)[C@H](O)C3=C(C)[C@@H](OC(=O)[C@H](O)[C@@H](NC(=O)OC(C)(C)C)c4ccccc4)C[C@@](O)([C@@H](OC(=O)c4ccccc4)[C@H]21)C3(C)C | – | Activity [2]: Active; Activity [5]: Active; Activity [16]: inactive
59 | COCCn1cc(C(=O)C(=O)Nc2ccc(OC)nc2)c2ccccc21 | 17 | Activity [10]: Active; half-life at 1 µM [4]: 11 min; Activity [12]: Active; Activity [9]: Active; Activity [13]: Active; Activity [15]: Active
60 | COc1ccc(NC(=O)C(=O)c2cn(CC(C)(C)OC)c3ccccc23)cn1 | > 10000 | –
61 | COCCn1cc(C(=O)C(=O)Nc2cnc(OC)nc2)c2ccccc21 | 55 | –
62 | COCCn1cc(C(=O)C(=O)Nc2ccc(OC)nc2)c2cccnc21 | 27 | Activity [10]: Active; IC50 [11]: 2600 nM; Activity [2]: inactive; Activity [12]: Active; Activity [9]: Active; Activity [5]: inactive; Activity [13]: Active; IC50 [14]: 940 nM; Activity [15]: Active
